An excerpt weighted towards active compounds, which were near 3.7% of everything screened.
ROMK mod – ROMK potassium channel modulators, primary screen, cell-based, thallium flux, MLSMR library; ATP-sensitive inward rectifier potassium channel 1 (Homo sapiens), P48048; Tet-inducible ROMK, thallium flux fluorescence; actives lie on both sides; B-score at 10 µM; 2% of 130,000 active; AID 1918, 2009;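 active = signal ratio slope over the read window, or its plate-corrected B-score, at least 3 SD from the plate mean, either direction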;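 note: B-score of the F/F0 ratio slope over 7 to 12 s after thallium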
bCat nuc transl – modulators of beta-catenin nuclear translocation, primary screen, imaging, HeLa cells, immunofluorescence, high-content | nuclear translocation activity, % at 5 µM | 0.3% of 190,000 active | AID 1665, 2009;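 active = nuclear translocation activity above 50% at 5 µM, with a well cell count of 50 or more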;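 note: per-cell ratio of nuclear to cytoplasmic median beta-catenin stain intensity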
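Test system: HeLa cells, endogenous beta-catenin; Compound: single 5 µM dose plus 0.02–20 µM confirmation series; Times: compound exposure 24 h at 37°C; Signal: fluorescence imaging of beta-catenin antibody stain plus DAPI; Read-out: % activation, nuclear-to-cytoplasmic median beta-catenin signal ratio per cell.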
MT stabilize HCS – microtubule stabilizers in HeLa cells, primary screen, imaging, high-content imaging | HeLa tubulin immunostaining HCS, 24 h; share of cells brighter than vehicle mean+2SD | % tubulin-high responders, % at 10 µM | AID 2205, 2009 | 0.83% of 200,000 active;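 active = plate Z-score above 3 for both tubulin-high and condensed-nucleus cell shares, with cell loss under 80%, at 10 µM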;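 note: anti alpha tubulin signal scored within the nucleus-defined area of each cell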
DTT redox prof – compounds producing H2O2 with reducing agent – biochemical, NIH compound library profiling, artefact control for MLSCN library redox annotation, primary screen; DTT-dependent redox cycling H2O2, phenol red/HRP absorbance; 100% = 100 µM peroxide control, 0% = buffer; activation, % at 10 µM; 0.03% of 200,000 active;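 active = activation of at least 50% relative to the plate's high and low controls in the primary single-dose screen; inactive = activation below 50%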;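 note: compound incubated with DTT at 0.8 mM final as the reducing agent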
KCC2 mod – KCC2 cotransporter modulators, thallium flux, primary screen, cell-based, HEK293 KCC2, FluoZin-2 fluorescence, MLSMR; KCC2 cells, thallium flux FluoZin-2 fluorescence; B-score of Tl+ flux slope (higher = more flux/activation; lower = inhibition) at 10 µM; 2.2% of 190,000 active; Solute carrier family 12 member 5 (Homo sapiens), Q9H2X9;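 active = thallium flux slope and its plate-corrected score both differing from the plate sample mean at a set confidence after two filtering rounds, in either direction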;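 note: slope of fluorescence scaled to starting intensity during 10 to 20 s after thallium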
Numbers stand for hits; i = inactive; nt = no result shown.

SMILES	ROMK mod	bCat nuc transl	MT stabilize HCS	DTT redox prof	KCC2 mod
COC(=O)c1c(NC(=O)CSc2nc3nc(C)cc(C)n3n2)sc(C)c1C	nt	i	i	i	i
CCC(=O)Oc1ccc(NC(=O)c2ccco2)cc1	i	i	i	i	i
COc1ccc(-n2nnnc2-c2ccccc2)cc1	i	nt	36.3	i	i
O=C(Nc1cc(S(=O)(=O)Nc2ccc(Cl)cc2)ccc1O)c1ccc(S(=O)(=O)N2CCCCCC2)cc1	i	i	i	i	i
COc1ccc2c(C)cc(Sc3nnnn3-c3ccccc3)nc2c1	nt	i	i	i	i
COc1ccccc1Nc1nc(-c2c(C)nc3ncccn23)cs1	i	i	15	i	nt
CCOc1ccc(/C=C2\C(=O)c3ccccc3OC2c2ccccc2)cc1 (configuration not stated)	nt	nt	35.6	i	i
O=C(Nc1ccc(S(=O)(=O)NCc2ccco2)cc1)C1CCCCC1	i	i	i	i	nt
COc1cc(OC)c(C2C(C#N)=C(C)NC(C)=C2C#N)c(C(=O)O)c1	nt	i	nt	nt	i
O=C(NC(=S)N(CCCCO)C1CCCCC1)c1sc2ccccc2c1Cl	3.1	i	i	i	nt
COc1ccc(CNC(=O)CSc2cccc3cccnc23)cc1	i	i	nt	nt	i
CCOC(=O)c1cnn(-c2ccc([N+](=O)[O-])cc2)c1N	nt	i	nt	nt	nt
CCOc1ccc(N2CCc3c(C)nc(SC)nc32)cc1	i	125	31	i	i
COc1cccc(/C=C/C(=O)Nc2ccccc2N2CCOCC2)c1	i	i	i	i	i
COc1cccc2sc(Nc3nnc(-c4cccs4)o3)nc12	nt	i	i	i	58
CC1CCN(C(=S)NC(=O)c2ccccc2)CC1	i	nt	i	i	36.4
COc1ccc2c(c1)-c1c(ssc1=S)C(C)(C)N2C(=O)CSC1=NCCS1	nt	i	i	i	nt
S=c1[nH]nc(-c2cccc3ccccc23)n1-c1cccnc1	i	i	nt	nt	i
Cc1nc(NC(=O)COC(=O)c2cc3c(s2)CCC(C)C3)c(Cl)cc1Cl (configuration not stated)	i	i	i	i	i
CC1CCN(CCn2c(=S)[nH]c3ncccc3c2=O)CC1	nt	nt	i	i	nt
O=[N+]([O-])c1ccc2nc(CN3CCCCC3)[nH]c2c1	i	i	i	i	i
CN(C(=S)NC(=O)c1ccccc1Br)C1CCCCC1	nt	i	i	i	30.7
COc1ccc(-c2coc3cc4oc(=O)cc(-c5ccccc5)c4cc23)cc1F	nt	148	17	i	i
O=C(NCCCN1CCOCC1)c1c(O)c2cc(Br)cc(Br)c2[nH]c1=O	-3.3	i	i	i	i
CC(=O)c1ccc(C)cc1OC(=O)c1cccc(F)c1	i	i	i	i	i
SMILES	ROMK mod	bCat nuc transl	MT stabilize HCS	DTT redox prof	KCC2 mod
Nc1ccc(/C=C/C(=O)c2cccs2)cc1	-6	i	i	i	-7.4
CCOc1ccc(Nc2nc(Cc3nnc(SCC(=O)NCc4ccco4)n3CC)cs2)cc1	nt	148	i	i	i
COc1cc(NC(=O)C(=O)NNC(=O)C2CCCCC2)c(OC)cc1Cl	i	i	i	i	51
Cn1ccnc1SCC(=O)Nc1cc(S(=O)(=O)N2CCOCC2)ccc1Cl	i	i	i	i	i
CCCCCOc1ccc(C(=O)NCC(=O)NCC(=O)OCC)cc1	i	i	36	i	nt
Cc1ccc2cc(CN(CC3CCCO3)C(=S)Nc3ccccc3)c(=O)[nH]c2c1 (configuration not stated)	i	64	16	i	i
CN(C)C(C)(C)/C=C/C(O)(c1ccccc1)c1ccccc1	nt	i	nt	nt	i
COc1ccc(/C=C(\C#N)C(=O)NCCc2ccccc2)cc1OCc1ccccc1	i	i	i	i	i
CCc1nc(SCC(=O)Nc2ccc(OC)cc2[N+](=O)[O-])n[nH]1	nt	i	nt	nt	i
CCc1ccc2oc(=O)cc(CN(C)Cc3ccccc3)c2c1	-3.13	nt	i	i	i
O=c1[nH][nH]c(C(F)(F)F)c1/C=N/N1CCOCC1	i	i	i	i	i
COc1ccc(NC(=O)c2cc(-c3ccccc3OC)on2)cc1	i	145	51	i	i
C/C(=N\NC(=S)NCc1ccccc1)c1ccc(C(C)(C)C)cc1	i	i	i	i	i
COC(=O)c1ccc(CSc2nc3ccccc3c(=O)n2Cc2ccco2)o1	nt	i	i	i	i
COc1ccc(NS(=O)(=O)c2cc(C)ccc2NC(=O)c2cc(C)oc2C)cc1	nt	nt	21	i	nt
Cc1ccc(C(=O)NN2C(=O)C3C4c5ccccc5C(c5ccccc54)C3C2=O)cc1 (configuration not stated)	i	i	i	i	i
NS(=O)(=O)c1ccc(NC(=S)NC2CCCCC2)cc1	i	i	i	i	i
Cc1c(C(=O)OCC(C)C)[nH]c2c1C(=O)CC(c1cccs1)C2 (configuration not stated)	nt	294.9	13.3	i	i
C/C(=N\NC(=O)c1cccc(F)c1)c1ccc(Br)s1	nt	i	34	i	nt
Cn1c(Cl)c(C(=O)Nc2ccc(Cl)cc2)c2ccccc21	nt	i	28	i	nt
CCCn1nnnc1NC(=O)c1ccc2ccccc2c1	nt	i	i	i	16
CCCn1c(N)c(N(CCOC)C(=O)/C=C/c2cccc(Cl)c2)c(=O)[nH]c1=O	i	i	i	i	i
CN1CCN(c2ccc([N+](=O)[O-])cc2C(=O)c2ccc(Cl)cc2)CC1	nt	185	43	i	nt
Cn1nc(-c2ccccc2)cc1NC(=O)c1cccs1	nt	i	nt	nt	i
O=C1C=C(Nc2ccc(O)cc2)CC(c2ccco2)C1 (configuration not stated)	i	i	45.7	i	i
SMILES	ROMK mod	bCat nuc transl	MT stabilize HCS	DTT redox prof	KCC2 mod
Cc1ccoc1C(=O)N1CCCCC1C(=O)O (configuration not stated)	i	i	i	i	i
COC(=O)CN1C(c2ccccc2)=Nc2ccc(Cl)cc2C1c1ccccc1 (configuration not stated)	-3.1	i	i	i	-4
CCCCOc1ccccc1C1C(C(=O)OC)=C(C)N(C)C(C)=C1C(=O)OC	nt	i	i	i	i
CC(C)(C)NC(=O)C(=O)NNC(=O)c1ccc(C(C)(C)C)cc1	nt	i	i	i	54
CC(C)CC(=O)NC(=S)N(Cc1ccccc1)Cc1ccccc1	i	i	i	i	49.3
CC(C)C(O)(C(=O)NNc1ccccc1)C(C)C	nt	i	nt	nt	i
Cc1ccc(C(C(=O)NC2CCCCC2)N(Cc2ccco2)C(=O)Cn2cnc3ccccc32)cc1 (configuration not stated)	-3.31	i	i	i	i
Oc1[nH]c2ccccc2c1N=NC(=S)NCCc1ccccc1	i	i	i	i	20
COc1cc(-c2nnc(SCC3(c4ccccc4)OCCO3)o2)cc(OC)c1OC	i	i	i	i	i
O=C(N/N=C/c1ccc(Cl)cc1Cl)c1n[nH]c2c1CCCC2	nt	i	22	i	i

Compound activity as filed in PubChem BioAssay.
